This is an account of results in PubChem BioAssay.

A short description of test [1]: SK-BR-3 cell growth inhibitors, pilot screen, 24 h, human (AID 572;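 active means viability at or below 10% of carrier control in both of two separate runs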;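 further: compound exposure lasted between 18 and 24 h rather than exactly 24 h; 100% = carrier-treated control wells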). Conditions: SK-BR-3 viability, CellTiter-Glo luminescence, at 10 µM, stronger effect = lower value. On the technique in general: In ATP-based viability assays light output follows the ATP content of the culture.
Test [2] in a line: HUVEC growth inhibition – cell-based, human, primary screen (AID 575;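 active means viability at or below 30% in both replicate assays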;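 further: 100% = median of untreated cell wells with 0.1% DMSO on each plate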). As to conditions: HUVEC proliferation, CellTiter-Glo luminescence, 72 h; at 10 µM; stronger effect = lower value. The method in brief: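 material = primary HUVEC, no more than 12 passages | input = 1250 cells per well | controls = vehicle and MePR control wells | measured by = CTG luminescence | times = 72 h compound incubation | format = collagen-coated 384-well format | read-out = % viability vs DMSO wells | doses = single 10 µM dose, 0.1% DMSO, from 5x medium stock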

Test [3] in a line: growth inhibitors of H69AR lung tumor, primary screen, human, duplicate replicates (AID 580).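 Further: 100% = mean luminescence of untreated wells and 0% = no signal.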 Conditions: H69AR lung tumor cells viability, ATP luminescence, 72 h; at 10 µM; stronger effect = lower value.
Test [4] can be described thus: reversal of MRP1-mediated doxorubicin resistance, pilot screen, H69AR cells, doxorubicin co-treatment (AID 601;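 active means viability loss from added drug above about 55%, and viability with drug at most 40%, in both replicates, limit read from the data, passing the limit was not always enough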). As to conditions: CellTiter-Glo, 72 h, at 10 µM; for differential viability (reversal): stronger effect = higher value.
The nature of test [5]: 384-well plate pilot, post-Golgi transport modulator project, inhibition of yeast transport mutant growth (AID 636; in the data active means inhibition above about 31%). As to conditions: absorbance 615 nm, about 18 h, stronger effect = higher value.
Test [6] is described as follows: growth suppression of yeast trafficking mutant, preliminary HTS, modulators of trafficking downstream of Golgi apparatus project, 1536-format plate, OD 615 nm (AID 637; in the data active means inhibition above about 30%). Conditions: yeast transport mutant growth, absorbance 615 nm, 18 h; stronger effect = higher value.
The mark [7] stands for this setting: H69AR cells + 2 uM doxorubicin, measured here: viability with 2 uM doxorubicin, stronger effect = lower value.
The mark [8] stands for this setting: H69AR cells, compound alone cytotoxicity.

Calls of active or inactive are those of the source.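 How the source made its calls, unless noted: active means viability at or under a set limit in both replicates, limit being median viability minus 3 SD (cut at about 48% in these data, passing the limit was not always enough); inconclusive means at or under the limit in just one replicate; inactive means at or above the limit in both replicates.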

Turning to `Cc1nc(-c2ccccc2)sc1C(N)=O`, the viability was 107% (inactive) in test [1]; 96.4% (inactive) in test [2]; 94.4% (inactive) in test [3]; 106% in test [4] (setting [7]); 94.4% in test [4] (setting [8]). In test [4] (H69AR cells + 2 uM doxorubicin), the differential viability (reversal) is -12.1% (inactive). For the same compound, the values for the inhibition in test [5] and in test [6] were -3.29% (inactive) and 12.6% (inactive), respectively.
As to `COc1ccccc1NC(=O)Cc1noc(CSc2cc(C)c3ccccc3n2)n1`, the viability in test [1] is 104% (inactive); in test [2] it was 89.5% (inactive); in test [3], 92.5% (inactive); in test [4] (setting [7]), 80.7%; in test [4] (setting [8]) it was 92.5%. Besides, the differential viability (reversal) in test [4] (H69AR cells + 2 uM doxorubicin) was 11.8% (inactive). Also, the inhibition in test [5] was -4.59% (inactive); in test [6], 1.64% (inactive).
Take `CC(C)CNS(=O)(=O)c1ccc(CCC(=O)NCc2ccco2)cc1`: the viability in test [1] is 113% (inactive); in test [2] it was 88.6% (inactive); in test [3], 84.5% (inactive); in test [4] (setting [7]), 87.7%; in test [4] (setting [8]) it was 84.5%. For the same compound, the differential viability (reversal) in test [4] (H69AR cells + 2 uM doxorubicin) was -3.21% (inactive). Moreover, the inhibition was -4.93% (inactive) in test [5] and 1.29% (inactive) in test [6].
On to `COC(=O)CS(=O)(=O)c1nnc([C@H](Cc2ccccc2)NC(=O)OC(C)(C)C)o1`, for which the viability in test [1] is 77.5% (inactive); in test [2], 3.82% (active); in test [3], 1.21% (active); in test [4] (setting [7]) it was 0.69%; in test [4] (setting [8]), 1.21%. For the same compound, the differential viability (reversal) in test [4] (H69AR cells + 2 uM doxorubicin) was 0.515% (inactive). In addition, the inhibition in test [5] was -5.45% (inactive); in test [6], -12.3% (inactive).
Consider `CCN(CCCc1ccccc1)CCCc1ccccc1`, for which the viability in test [1] was 76% (inactive); in test [2] it was 77.6% (inactive); in test [3], 78.6% (inactive); in test [4] (setting [7]), 91.2%; in test [4] (setting [8]), 78.6%. For the same compound, in test [4] (H69AR cells + 2 uM doxorubicin), the differential viability (reversal) was -12.7% (inactive). Moreover, the inhibition in test [5] was 2.34% (inactive); in test [6], 15% (inactive).
In the case of `COc1ccc(OC)c(S(=O)(=O)Nc2ccc(O)c3ccccc23)c1`, the viability in test [1] was 6% (active); in test [2] it was 3.38% (active); in test [3], 1.73% (active); in test [4] (setting [7]), 2.06%; in test [4] (setting [8]), 1.73%. Moreover, the differential viability (reversal) in test [4] (H69AR cells + 2 uM doxorubicin) was -0.325% (inactive). The inhibition in test [5] is -2.5% (inactive); in test [6], -5.33% (inactive).
Take `CN1C(=O)c2oc3ccccc3c(=O)c2C1c1ccccn1` (centres undefined): the viability is 105% (inactive) in test [1]; 87% (inactive) in test [2]; 106% (inactive) in test [3]; 94.8% in test [4] (setting [7]); 106% in test [4] (setting [8]). Further, in test [4] (H69AR cells + 2 uM doxorubicin), the differential viability (reversal) was 11% (inactive). Further, the inhibition in test [5] was -6.58% (inactive); in test [6], -1.09% (inactive).
For `CN(C(=O)c1ccccn1)c1nnc(-c2cccnc2)s1`, the viability in test [1] was 97% (inactive); in test [2], 90.6% (inactive); in test [3], 111% (inactive); in test [4] (setting [7]), 93.5%; in test [4] (setting [8]) it was 111%. In addition, in test [4] (H69AR cells + 2 uM doxorubicin), the differential viability (reversal) is 17.8% (inactive). Also, the figures for the inhibition in test [5] and in test [6] were -5.07% (inactive) and -2.26% (inactive), respectively.
As for `CCOC(=O)Cc1csc(NC(=O)CSc2nnc(C3CC3)n2C)n1`, the viability was 95% (inactive) in test [1]; 107% (inactive) in test [2]; 97.9% (inactive) in test [3]; 91.5% in test [4] (setting [7]); 97.9% in test [4] (setting [8]). The differential viability (reversal) in test [4] (H69AR cells + 2 uM doxorubicin) is 6.36% (inactive). Further, the results for the inhibition in test [5] and in test [6] were -5.81% (inactive) and -3.82% (inactive), respectively.
`CCc1nc(SCC(=O)NCc2ccco2)c2c3c(sc2n1)CCCC3`: the viability is 97% (inactive) in test [1]; 78.8% (inactive) in test [2]; 67.8% (inactive) in test [3]; 77.1% in test [4] (setting [7]); 67.8% in test [4] (setting [8]). Moreover, the differential viability (reversal) in test [4] (H69AR cells + 2 uM doxorubicin) was -9.31% (inactive). The figures for the inhibition in test [5] and in test [6] were -3.12% (inactive) and -3.44% (inactive), respectively.
With `COc1ccc(OC)c(NS(=O)(=O)Cc2ccccc2)c1`, the viability in test [1] is 63% (inactive); in test [2], 102% (inactive); in test [3] it was 97.5% (inactive); in test [4] (setting [7]), 112%; in test [4] (setting [8]) it was 97.5%. Besides, the differential viability (reversal) in test [4] (H69AR cells + 2 uM doxorubicin) is -14.4% (inactive). In addition, the figures for the inhibition in test [5] and in test [6] were -7.81% (inactive) and 1.64% (inactive), respectively.
For the compound `CCN(C(C)=O)c1nnc(CSc2nc3ccccc3s2)s1`, the viability is 114% (inactive) in test [1]; 72.5% (inactive) in test [2]; 100% (inactive) in test [3]; 86.7% in test [4] (setting [7]); 100% in test [4] (setting [8]). In test [4] (H69AR cells + 2 uM doxorubicin), the differential viability (reversal) was 13.3% (inactive). The values for the inhibition in test [5] and in test [6] were -0.52% (inactive) and -2.95% (inactive), respectively.
Turning to `COc1ccc(S(=O)(=O)N2CCN(S(=O)(=O)c3ccc4c(c3)OCCO4)CC2)cc1C`, the viability in test [1] is 101% (inactive); in test [2] it was 109% (inactive); in test [3] it was 88.2% (inactive); in test [4] (setting [7]), 70.7%; in test [4] (setting [8]) it was 88.2%. For the same compound, the differential viability (reversal) in test [4] (H69AR cells + 2 uM doxorubicin) was 17.5% (inactive). The inhibition is -5.33% (inactive) in test [5] and 1.09% (inactive) in test [6].
Consider `COc1ccc(NC(=O)N(C2CCCCC2)C2CCN(C(C)C)CC2)c(OC)c1`, for which the viability in test [1] is 87% (inactive); in test [2] it was 100% (inactive); in test [3] it was 103% (inactive); in test [4] (setting [7]), 83.2%; in test [4] (setting [8]) it was 103%. In addition, the differential viability (reversal) in test [4] (H69AR cells + 2 uM doxorubicin) is 19.4% (inactive). For the same compound, the inhibition in test [5] was -2.73% (inactive); in test [6] it was -7.87% (inactive).
For the compound `Cc1cc(C)n(CC(=O)NC2CCCCC2)n1`, the viability was 113% (inactive) in test [1]; 114% (inactive) in test [2]; 98% (inactive) in test [3]; 85.3% in test [4] (setting [7]); 98% in test [4] (setting [8]). Moreover, in test [4] (H69AR cells + 2 uM doxorubicin), the differential viability (reversal) is 12.7% (inactive). The inhibition in test [5] was -8.49% (inactive); in test [6], 0.32% (inactive).
Turning to `CC1(C)CC(=O)C=C(NC2CCS(=O)(=O)C2)C1` (centres undefined), the viability was 97% (inactive) in test [1]; 107% (inactive) in test [2]; 91.3% (inactive) in test [3]; 92.2% in test [4] (setting [7]); 91.3% in test [4] (setting [8]). In test [4] (H69AR cells + 2 uM doxorubicin), the differential viability (reversal) was -0.825% (inactive). The inhibition was 0% (inactive) in test [5] and 6.89% (inactive) in test [6].
On to `O=[n+]1cc(-c2ccc(F)cc2)n([O-])c2c1CCC2`, for which the viability was 97% (inactive) in test [1]; 100% (inactive) in test [2]; 90.7% (inactive) in test [3]; 89.4% in test [4] (setting [7]); 90.7% in test [4] (setting [8]). In addition, the differential viability (reversal) in test [4] (H69AR cells + 2 uM doxorubicin) was 1.25% (inactive). For the same compound, the inhibition in test [5] was -1.82% (inactive); in test [6], 1.97% (inactive).
With `Cc1ccc2c(CC(=O)OCc3csc(C)n3)coc2c1`, the viability in test [1] is 106% (inactive); in test [2] it was 90.3% (inactive); in test [3], 98.5% (inactive); in test [4] (setting [7]) it was 96%; in test [4] (setting [8]), 98.5%. Besides, in test [4] (H69AR cells + 2 uM doxorubicin), the differential viability (reversal) is 2.5% (inactive). Moreover, the inhibition was -8.78% (inactive) in test [5] and 3.77% (inactive) in test [6].

For orientation: viability means a read-out of living cells in per cent, often relative to untreated cells. What is called inhibition is the drop in the measured response relative to a control, in per cent.
